Assay results pooled from the literature.
Target: Ephrin type-A receptor 3 (EPHA3, Homo sapiens, UniProt P29320)
Sequence (P29320 1-983, as in one of the studies): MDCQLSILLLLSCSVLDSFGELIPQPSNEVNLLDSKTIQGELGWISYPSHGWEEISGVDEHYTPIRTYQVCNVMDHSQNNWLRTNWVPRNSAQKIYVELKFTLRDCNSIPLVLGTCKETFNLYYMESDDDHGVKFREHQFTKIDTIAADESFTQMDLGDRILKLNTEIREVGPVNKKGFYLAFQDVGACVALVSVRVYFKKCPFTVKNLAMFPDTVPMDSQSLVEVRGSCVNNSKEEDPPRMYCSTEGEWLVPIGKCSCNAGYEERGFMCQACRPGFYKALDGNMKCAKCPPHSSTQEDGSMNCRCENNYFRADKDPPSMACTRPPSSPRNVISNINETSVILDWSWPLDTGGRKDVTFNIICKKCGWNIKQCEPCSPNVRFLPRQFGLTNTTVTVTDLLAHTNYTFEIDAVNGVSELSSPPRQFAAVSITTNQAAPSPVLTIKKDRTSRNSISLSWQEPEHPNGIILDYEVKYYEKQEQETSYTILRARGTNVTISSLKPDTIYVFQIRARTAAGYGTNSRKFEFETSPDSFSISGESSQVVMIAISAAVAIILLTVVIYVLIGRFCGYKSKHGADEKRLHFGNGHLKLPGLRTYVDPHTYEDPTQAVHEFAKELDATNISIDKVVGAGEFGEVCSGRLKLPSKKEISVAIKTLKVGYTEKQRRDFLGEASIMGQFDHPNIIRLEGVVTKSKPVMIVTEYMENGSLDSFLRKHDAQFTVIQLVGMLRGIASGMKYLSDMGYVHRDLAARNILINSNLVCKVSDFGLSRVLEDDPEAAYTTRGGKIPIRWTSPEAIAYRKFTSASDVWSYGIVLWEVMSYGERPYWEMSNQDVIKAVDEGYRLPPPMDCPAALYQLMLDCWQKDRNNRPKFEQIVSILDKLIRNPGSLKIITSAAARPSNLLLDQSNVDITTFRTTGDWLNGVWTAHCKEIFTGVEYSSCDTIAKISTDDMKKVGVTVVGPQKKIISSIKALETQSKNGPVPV

O=C(O)[C@@H]1[C@@H](Cn2nnc3ccccc3c2=O)CC[C@H]1C(=O)c1ccc(OCCC2CCOCC2)cc1 — remaining binding (cell-free assay, competition with immobilised ligand; 1 µM): 100%
Cc1cnc(NC2CCOCC2)nc1-n1cnc(C(=O)NC(CN)c2cc(F)cc(Cl)c2)c1 (stereo not shown) — remaining activity (enzyme activity, inhibitor, radiometric; 1 µM): 123%
CCOCCn1cc(C(=O)Nc2ccc(-n3nc(-c4cccnc4)cc3C(F)(F)F)cn2)ccc1=O — remaining binding (cell-free assay, competition with immobilised ligand; 1 µM): 99%
CCCOc1ccc(OC)c(F)c1C(=O)c1ccc(C(=O)N[C@@H]2CNC[C@H]2NC(=O)c2ccc3[nH]ncc3c2)cc1 — remaining activity (enzyme activity, inhibitor; 10 µM): 61%
O=C1Nc2ccc(Cl)cc2C1=Cc1cc(Cl)c(O)c(Cl)c1 — remaining signal (cell-free assay; 0.5 µM): 82.5%
CC(C)(O)[C@H]1CC[C@H](Nc2ccc3ncc(-c4cccc(C(F)(F)F)c4)n3n2)CC1 — remaining activity (enzyme activity, inhibitor; 1 µM): 107%
CCOC(=O)c1cc2cc(-c3cc(C(=O)NCc4ccc(C(=O)O)cc4)nn3C)ccc2[nH]1 — remaining binding (cell-free assay, competition with immobilised ligand; 0.1 µM): 100%
CCN(CC)CCNC(=O)c1c(C)[nH]c(/C=C2\C(=O)Nc3ccc(F)cc32)c1C — remaining signal (cell-free assay; 0.5 µM): 84%
CC(C)(C)c1nc(-c2cccc(NS(=O)(=O)c3c(F)cccc3F)c2F)c(-c2ccnc(N)n2)s1 — remaining activity (enzyme activity, inhibitor, radiometric; 1 µM): 91%
O=C(Nc1cnn(-c2csc(C(=O)NC3COC3)c2)c1)Nc1c(F)cccc1Cl — remaining activity (enzyme activity, inhibitor; 5 µM): 96.1%
CN(C)C1CCN(CC#Cc2nn(C3CCCC3)c3nc(NCc4ccccc4)ncc23)C1 (stereo not shown) — inhibition (enzyme activity, inhibitor, FRET; 10 µM): -3%
CNC(=O)Nc1ccc2c(c1)CC[C@@]21OC(=O)N(CC(=O)N(Cc2ccc(F)cc2)[C@@H](C)C(F)(F)F)C1=O — remaining binding (cell-free assay, competition with immobilised ligand; 1 µM): 100%
CC/C(=N\NC(=O)NCc1cccc(O)c1)c1ccc(O)c(C)c1O — inhibition (enzyme activity, inhibitor; 0.1 µM): 0.6%
N#CC1(c2ccccn2)CCN(Cc2cc(C(=O)N3CCCC3)c(=O)n3ccccc23)CC1 — remaining binding (cell-free assay, competition with immobilised ligand; 1 µM): 100%
Cc1cc(NC(=O)c2cccc3cc(-c4cccc5[nH]nc(N)c45)ccc23)ccc1F — activity vs control (enzyme activity, inhibitor; 0.1 µM): 103%
COc1cccc(CNC(=O)c2nc3scc(COCc4ccc(C(=O)O)cc4)c3c(=O)[nH]2)c1 — remaining binding (cell-free assay, competition with immobilised ligand; 1 µM): 91.3%
Cc1ccc(Nc2nccc(N(C)c3ccc4c(C)n(C)nc4c3)n2)cc1S(N)(=O)=O — inhibition (enzyme activity, inhibitor; 0.3 µM): 2%
Cc1ccc(C(=O)NCc2ccsc2)cc1C#Cc1cn(C(C)C)c2ncnc(N)c12 — activity vs control (enzyme activity, inhibitor; 1 µM): 45%
N#CCCc1ccc2c(c1)-c1[nH]c3ccc([N+](=O)[O-])cc3c1CC(=O)N2 — remaining signal (cell-free assay; 0.5 µM): 93.9%
CO[C@@H](C)c1c(Nc2ccc([C@@H](N(C)C(=O)C3CCS(=O)(=O)CC3)C(F)(F)F)cc2)cnc2cc(Cl)nn12 — remaining binding (cell-free assay, competition with immobilised ligand; 1 µM): 90%
CNC(=O)c1cc(Oc2ccc(NC(=O)Nc3ccc(Cl)c(C(F)(F)F)c3)cc2)ccn1 — inhibition (enzyme activity, inhibitor; 0.3 µM): 11%
CS(=O)(=O)CCNCc1ccc(-c2ccc3ncnc(Nc4ccc(OCc5cccc(F)c5)c(Cl)c4)c3c2)o1 — remaining signal (cell-free assay; 0.5 µM): 98.2%
